Published values gathered from unrelated publications.
Protocols differ between the studies behind these lines.
Organism: Mycobacterium tuberculosis
Effect on: microbial growth

Compound	technique	strain	time	MIC
NC(=S)NN=Cc1ccc(OC(=O)CN2C(=O)CSC2=O)cc1	resazurin	H37RV		2.84 µM
FC(F)(F)Oc1ccc(CCNc2cc(-c3cccs3)nc3nncn23)cc1		H37RV		0.33 µM
CC(=O)NC[C@H]1CN(c2ccc(N3CCOCC3)c(F)c2)C(=O)O1	resazurin	H37RV	21 days	0.003 µg/mL
COc1c(N2C[C@@H]3CCCN[C@@H]3C2)c(F)cc2c(=O)c(C(=O)O)cn(C3CC3)c12		H37RV		0.13 µM
CCOc1cc(C=NNC(N)=S)ccc1OC(=O)CN1C(=O)CSC1=O	resazurin	H37RV		0.63 µM
O=[N+]([O-])c1cn2c(n1)OC[C@@H](OCc1ccc(OC(F)(F)F)cc1)C2		H37RV		0.125 µg/mL
CCCc1ccc(CNc2cc(-c3ccccn3)nc3nncn23)cc1		H37RV	5 days	> 100 µM
O=c1[nH]c2ncsc2c(=O)n1O				27.4 µM
CO[C@H]1/C=C/O[C@@]2(C)Oc3c(C)c(O)c4c(O)c(c(/C=N/N5CCN(C)CC5)c(O)c4c3C2=O)NC(=O)/C(C)=C\C=C\[C@H](C)[C@H](O)[C@@H](C)[C@@H](O)[C@@H](C)[C@H](OC(C)=O)[C@@H]1C	resazurin	H37RV	7 days	0.1 µg/mL
C#CCNC(=O)c1c(-c2ccc(OC)cc2)oc2ccc(O)c(CN3CCCCC3)c12		CDC1551		0.8 µM
CCc1cc(=O)c2c(OCC(O)CNC(C)(C)C)c3ccoc3c(OC)c2o1 (stereo not shown)	resazurin	H37RV	21 days	128 µg/mL
Nc1nc2[nH]c(=O)n(O)c(=O)c2s1				> 100 µM
COc1ccc(-c2oc3ccc(O)c(CN4CCCCC4)c3c2C(=O)NCc2cn(Cc3ccccc3)nn2)cc1		CDC1551		2 µM
O=c1[nH]c2nc(-c3ccccc3)sc2c(=O)n1O				12.8 µM
NNC(=O)c1ccncc1	resazurin	H37RV	21 days	0.0625 µg/mL
NNC(=O)c1ccncc1	resazurin	H37RV	5 days	0.03 µg/mL
O=c1[nH]c2nc(-c3cccnc3)sc2c(=O)n1O				> 100 µM
FC(F)(F)c1ccc(CCNc2cc(-c3ccccn3)nc3nnc(C4CC4)n23)cc1		H37RV		42 µM
[H]/N=C(/N)N[C@H]1[C@H](O)[C@@H](O)[C@H](O[C@@H]2O[C@@H](C)[C@](O)(C=O)[C@H]2O[C@@H]2O[C@@H](CO)[C@H](O)[C@@H](O)[C@@H]2NC)[C@@H](N/C(N)=N\[H])[C@@H]1O	resazurin		21 days	64 µg/mL

Compound	technique	strain	time	MIC
COc1cc(C=NNC(N)=S)ccc1OC(=O)CN1C(=O)CSC1=O	resazurin	H37RV		5.23 µM
CO[C@H]1/C=C/O[C@@]2(C)Oc3c(C)c(O)c4c(O)c(c(/C=N/N5CCN(C)CC5)c(O)c4c3C2=O)NC(=O)/C(C)=C\C=C\[C@H](C)[C@H](O)[C@@H](C)[C@@H](O)[C@@H](C)[C@H](OC(C)=O)[C@@H]1C	resazurin	H37RV	21 days	0.5 µg/mL
CCCc1nc2[nH]c(=O)n(O)c(=O)c2s1				47.4 µM
CCc1cc(=O)c2c(OCC(O)CN(CC)CC)c3ccoc3c(OC)c2o1 (stereo not shown)	resazurin	H37RV	21 days	128 µg/mL
NC(=S)NN=Cc1ccc(OC(=O)CN2C(=O)CSC2=O)c(Br)c1	resazurin	H37RV		9.27 µM
NNC(=O)c1ccncc1		H37RV		0.62 µM
FC(F)(F)c1ccc(CCNc2cc(-c3ccccn3)nc3nncn23)cc1		H37RV		0.53 µM
CO[C@H]1/C=C/O[C@@]2(C)Oc3c(C)c(O)c4c(O)c(c(/C=N/N5CCN(C6CCCC6)CC5)c(O)c4c3C2=O)NC(=O)/C(C)=C\C=C\[C@H](C)[C@H](O)[C@@H](C)[C@@H](O)[C@@H](C)[C@H](OC(C)=O)[C@@H]1C	resazurin	H37RV	7 days	0.2 µg/mL
O=C(Cc1ccccc1)Nc1cc(-c2ccccn2)nc2nncn12		H37RV		2 µM
CO[C@H]1/C=C/O[C@@]2(C)Oc3c(C)c(O)c4c(O)c(c(/C=N/N5CCN(C)CC5)c(O)c4c3C2=O)NC(=O)/C(C)=C\C=C\[C@H](C)[C@H](O)[C@@H](C)[C@@H](O)[C@@H](C)[C@H](OC(C)=O)[C@@H]1C	resazurin	H37RV	5 days	0.03 µg/mL
CCc1cc(=O)c2c(O)c3ccoc3c(OC)c2o1	resazurin		21 days	128 µg/mL
NC(=S)NN=Cc1ccc(OC(=O)CN2C(=O)CSC2=O)c(Cl)c1	resazurin	H37RV		5.17 µM
CC(CNc1cc(-c2ccccn2)nc2nncn12)c1ccccc1 (stereo not shown)		H37RV	5 days	> 100 µM
CCOC(=O)c1c(-c2ccc(OC)cc2)oc2ccc(OCc3cn(Cc4ccccc4)nn3)c(CN3CCCCC3)c12		CDC1551		2.4 µM
CCc1ccc(CCNc2cc(-c3ccccn3)nc3cc(Br)nn23)cc1		H37RV		21 µM
CCc1cc(=O)c2c(OCC(O)CN3CCC(C)CC3)c3ccoc3c(OC)c2o1 (stereo not shown)	resazurin	H37RV	21 days	32 µg/mL
Fc1cccc(CCOc2cc(-c3ccccn3)nc3ncnn23)c1		H37RV		> 100 µM
NNC(=O)c1ccncc1		H37RA		0.34 µM
